Compound activity as filed in PubChem.
In the library only some 10% were active in any assay of this set; here they are far more common.
Diaph act CS: counter-screen for diaphorase-based assays: diaphorase activators and chemical reducers; activation factor at 20 µM; 190,000 compounds, 0.005% hits; Diaphorase/resazurin coupled assay, resorufin fluorescence, 16 min; stronger effect = higher value; 1 = vehicle wells, 0 = NADH-free wells;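 active = diaphorase activity raised at least twofold by the compound at 20 µM; inactive = activation factor below 2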
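Material: purified diaphorase enzyme from Clostridium kluyveri; Also added: 0.114 mM NADH and 0.1 mM resazurin, final amounts; Doses: single compound dose of 20 µM, 1% DMSO final; Times: 16 min enzyme reaction, ambient temperature; Detection: resorufin fluorescence, excitation 544 nm, emission 590 nm; Measure: increased resorufin signal from activators or reducing compounds.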
Lmaj promast: Leishmania major promastigote growth inhibition; Leishmania major promastigotes, resazurin fluorescence viability; inhibition, % at 10 µM; 200,000 compounds, 9% hits; in the data active = inhibition above about 50%;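 note: promastigotes grown with compound for 44 hours at 28 °C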
PMI activator: activators of human phosphomannose isomerase | P34949 | purified human PMI, coupled resazurin fluorescence, 20 min; stronger effect = higher value; 1 = vehicle control, 0 substrate-free wells | activation factor at 20 µM | 190,000 compounds, 0.005% hits | AID 1214;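 active = activation factor of 2 or more at 20 µM, relative to plate controls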
Target sequence (P34949 whole entry, looked up): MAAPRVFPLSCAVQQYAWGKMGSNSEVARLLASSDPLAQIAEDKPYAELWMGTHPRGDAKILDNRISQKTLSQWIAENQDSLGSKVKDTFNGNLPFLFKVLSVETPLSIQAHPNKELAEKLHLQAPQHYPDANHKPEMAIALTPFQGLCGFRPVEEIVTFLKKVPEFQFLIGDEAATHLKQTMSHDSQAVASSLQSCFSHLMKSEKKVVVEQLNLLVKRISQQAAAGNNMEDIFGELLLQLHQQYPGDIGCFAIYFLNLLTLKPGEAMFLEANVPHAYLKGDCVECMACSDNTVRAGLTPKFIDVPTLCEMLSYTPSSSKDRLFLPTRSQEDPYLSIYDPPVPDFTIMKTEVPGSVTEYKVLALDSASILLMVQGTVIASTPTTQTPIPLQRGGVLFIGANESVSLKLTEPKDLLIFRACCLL
WT yeast gro inh: growth inhibition of WT yeast, mitochondrial fusion screen. mitochondrial fusion phenotypic screen, WT strain. inhibition, % at 10 µM. 190,000 compounds, 2.1% hits. AID 1362; in the data active = inhibition above about 58%; tested in S. cerevisiae
PMI act satM6P: activators of human phosphomannose isomerase at near-saturating mannose 6-phosphate. coupled PMI enzyme assay, resazurin fluorescence, 20 min; stronger effect = higher value; 1 = untreated enzyme, 0 = substrate-free blank. AID 1216. activation factor at 20 µM. 190,000 compounds, 0.34% hits. P34949;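 active = activation factor of 2 or more at 20 µM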
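Test system: human PMI in coupled enzyme assay; Input: PMI at 15 ng/mL final; Medium: HEPES buffer, pH 7.4; Schedule: 20 min incubation at room temperature; Technique: resorufin fluorescence at Ex 544/Em 590 nm; Compound: 20 µM single dose; Probe or stimulus: Near-saturating mannose-6-phosphate, 1.0 mM.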
* marks the source's active call; other numbers are inactive results.

For COc1ccc(C(=O)Nc2ccc(S(=O)(=O)N3CCCCC3C)cc2)c(OC)c1OC (stereo not drawn) the results were Diaph act CS 0.9, Lmaj promast 61*, PMI activator 1, WT yeast gro inh 4 and PMI act satM6P 1.
Screening CCOC(=O)N1CCC(N2C(=O)c3ccccc3C2Nc2cc(C(=O)OC)cc(C(=O)OC)c2)CC1 (stereo not drawn) returned Diaph act CS 0.8, Lmaj promast 62*, PMI activator 0.9, WT yeast gro inh 0 and PMI act satM6P 0.9.
CCc1nccn1-c1cc(C(C)(C)C)nc2c(-c3ccc(Cl)cc3)cnn12 was read as Diaph act CS 0.8, Lmaj promast 7, PMI activator 0.8, WT yeast gro inh 9 and PMI act satM6P 0.9.
COc1ccccc1-c1c(C(F)(F)F)oc2cc(OC(=O)c3ccc([N+](=O)[O-])cc3)ccc2c1=O was read as Diaph act CS 0.9, Lmaj promast -3, PMI activator 0.9, WT yeast gro inh -12 and PMI act satM6P 1.
CCOC(=O)c1c(C(C)(C)C)oc2ccc(O)cc12 was read as Diaph act CS 0.8, Lmaj promast 100*, PMI activator 0.8, WT yeast gro inh -20 and PMI act satM6P 0.8.
Cc1ccn2cc(-c3ccc(NS(=O)(=O)c4ccccc4)cc3)nc2c1 was read as Diaph act CS 0.8, Lmaj promast 92*, PMI activator 1.1, WT yeast gro inh -7 and PMI act satM6P 1.
`Cn1c(=O)c2c(nc(CN3CCc4ccccc4C3)n2Cc2ccc(F)cc2)n(C)c1=O` gave Lmaj promast 32.
CC(=O)N1CCN(C(=S)Nc2cc(S(=O)(=O)N3CCOCC3)ccc2Cl)CC1 was read as Diaph act CS 1, Lmaj promast -3, PMI activator 1.2, WT yeast gro inh -8 and PMI act satM6P 1.3.
For CC(=O)NC(=S)Nc1ccc(N2CCOCC2)c(S(=O)(=O)Nc2cc(Cl)ccc2Cl)c1 the results were Diaph act CS 0.9, Lmaj promast 0, PMI activator 1, WT yeast gro inh 33 and PMI act satM6P 1.
Screening CNC(=O)c1ccc(=O)n(Cc2cccc(C(F)(F)F)c2)c1 returned Diaph act CS 1, Lmaj promast 0, PMI activator 1, WT yeast gro inh -2 and PMI act satM6P 1.1.
Screening CN1CCC(OC(=O)c2ccco2)CC1 returned Diaph act CS 0.9, Lmaj promast -4, PMI activator 1, WT yeast gro inh 14 and PMI act satM6P 1.
Screening COc1cccc(Nc2nc(NCC3CCCO3)c3ccccc3n2)c1 (stereo not drawn) returned Diaph act CS 0.9, Lmaj promast 100*, PMI activator 1, WT yeast gro inh 40 and PMI act satM6P 1.
For CCCN(CCC)CC(O)CN(c1cc([N+](=O)[O-])ccc1OC)S(=O)(=O)c1ccccc1 (stereo not drawn) the results were Diaph act CS 0.8, Lmaj promast 63*, PMI activator 0.9, WT yeast gro inh -13 and PMI act satM6P 0.8.
For O=C1CCC(=O)N1c1ccc(NCCc2cccc(F)c2)c([N+](=O)[O-])c1 the results were Diaph act CS 0.9, Lmaj promast -6, PMI activator 1.2, WT yeast gro inh 14 and PMI act satM6P 1.1.
For CCOC(=O)C1CCCN(S(=O)(=O)Cc2ccccc2)C1 (stereo not drawn) the results were Diaph act CS 0.9, Lmaj promast -7, PMI activator 0.9, WT yeast gro inh -17 and PMI act satM6P 1.
`COc1ccc(C(c2nnnn2C2CCCCC2)N2CCN(c3ccc(OC)cc3)CC2)cc1` (stereo not drawn) gave Diaph act CS 0.8, Lmaj promast 89*, PMI activator 0.9, WT yeast gro inh 43 and PMI act satM6P 0.9.
Screening COc1ccc2[nH]c(=O)c(CN(C(=O)c3cccnc3)c3ccccc3)cc2c1 returned Diaph act CS 0.9, Lmaj promast 1, PMI activator 0.9, WT yeast gro inh -1 and PMI act satM6P 1.
`CCOC(=O)c1ccccc1NC(=O)Cn1c(=O)n(Cc2ccccc2)c(=O)c2c(C)c(C)sc21` gave Diaph act CS 0.9, Lmaj promast 1, PMI activator 0.9, WT yeast gro inh 14 and PMI act satM6P 1.
Screening C=C(C)C1CC=C(C)/C(=N\NC(=O)CNc2cccc3ccccc23)C1 (stereo not drawn) returned Diaph act CS 0.7, Lmaj promast 0, PMI activator 0.8, WT yeast gro inh 21 and PMI act satM6P 0.7.
`N#CC(C(=O)NC1CCCCC1)=C1CCCCCC1` gave Diaph act CS 1.1, Lmaj promast -2, PMI activator 1.1, WT yeast gro inh -1 and PMI act satM6P 1.
Screening CCc1ccccc1NC(=O)C1C(c2ccccc2)C1(Cl)Cl (stereo not drawn) returned Diaph act CS 0.9, Lmaj promast 50*, PMI activator 1.1, WT yeast gro inh 81* and PMI act satM6P 1.
`CCN1CCN(C(=S)c2ccc(OC)cc2)CC1` gave Diaph act CS 1, Lmaj promast 100*, PMI activator 1, WT yeast gro inh -5 and PMI act satM6P 1.
O=C(CN1CCN(c2ccc(O)cc2)CC1)Nc1cc(S(=O)(=O)N2CCCCC2)ccc1Cl was read as Diaph act CS 0.8, Lmaj promast 99*, PMI activator 0.9, WT yeast gro inh 1 and PMI act satM6P 0.8.
`CCCc1ccc(OCC(O)CN2CCN(c3ccccc3)CC2)cc1` (stereo not drawn) gave Diaph act CS 0.8, Lmaj promast 94*, PMI activator 0.9, WT yeast gro inh 10 and PMI act satM6P 0.9.
`COc1cccc2sc(Nc3nc(-c4ccncc4)cs3)nc12` gave Diaph act CS 1.1, Lmaj promast 22, PMI activator 1.2, WT yeast gro inh 6 and PMI act satM6P 1.2.
Screening O=C(NNC(=S)NC(=O)c1cccs1)c1ccc(NC(=O)c2ccccc2)cc1 returned Diaph act CS 0.6, Lmaj promast 99*, PMI activator 1.1, WT yeast gro inh -15 and PMI act satM6P 1.1.
COc1ccc(N/N=C(C)/C(=N/O)C(=O)Nc2ccccc2)cc1 was read as Diaph act CS 0.9, Lmaj promast -2, PMI activator 1.5, WT yeast gro inh 43 and PMI act satM6P 1.5.
`COc1ccc(N(C)C(=S)Oc2ccc(C(=O)Nc3ccccc3)cc2)cc1` gave Diaph act CS 0.9, Lmaj promast -5, PMI activator 1, WT yeast gro inh -6 and PMI act satM6P 1.
Screening CN(Cc1ccccc1)CC(O)COc1ccc(CNCCc2cccnc2)cc1 (stereo not drawn) returned Diaph act CS 1.2, Lmaj promast 83*, PMI activator 0.9, WT yeast gro inh 6 and PMI act satM6P 0.9.
`COC(=O)c1[nH]nc(C(=O)OC(C)(C)C)c1-c1ccccc1` gave Diaph act CS 0.9, Lmaj promast 1, PMI activator 0.9, WT yeast gro inh 7 and PMI act satM6P 1.
For c1ccc(-c2nnsc2Sc2ccccn2)cc1 the results were Diaph act CS 0.9, Lmaj promast 8, PMI activator 1, WT yeast gro inh 12 and PMI act satM6P 1.
